Results from ChEMBL document CHEMBL4814043, “Optimization of a urea-containing series of nicotinamide phosphoribosyltransferase (NAMPT) activators” (Bioorg Med Chem Lett, 2021).
Converted amounts (≈) assume the structure as drawn. The source made the active and inactive calls. The calls are words filed in the database; no cut-off is given here.

Experiments:
[1] = biological target: T1, Nicotinamide phosphoribosyltransferase (Homo sapiens, UniProt P43490); assay: Activation of human NAMPT
Target sequence in this assay (P43490 whole entry): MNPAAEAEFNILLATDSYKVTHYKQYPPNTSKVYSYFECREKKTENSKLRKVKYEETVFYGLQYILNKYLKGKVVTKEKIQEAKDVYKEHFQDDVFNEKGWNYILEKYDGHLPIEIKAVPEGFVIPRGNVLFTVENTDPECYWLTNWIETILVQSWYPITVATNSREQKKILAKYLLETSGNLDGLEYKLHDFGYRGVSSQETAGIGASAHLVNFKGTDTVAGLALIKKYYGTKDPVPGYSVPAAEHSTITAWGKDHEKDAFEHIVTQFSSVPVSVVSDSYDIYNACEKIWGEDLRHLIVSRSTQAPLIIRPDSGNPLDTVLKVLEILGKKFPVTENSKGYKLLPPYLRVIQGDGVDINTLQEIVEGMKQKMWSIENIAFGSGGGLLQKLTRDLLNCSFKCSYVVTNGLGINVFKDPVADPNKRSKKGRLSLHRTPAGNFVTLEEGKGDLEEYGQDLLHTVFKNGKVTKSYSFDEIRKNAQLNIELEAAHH

[2] = Half life in mouse at 10 mg/kg, po; assay type: ADME, organism-based; details: in vivo
[3] = Oral bioavailability in mouse at 10 mg/kg; assay type: ADME, organism-based; details: in vivo
[4] = AUC in mouse at 10 mg/kg, po; assay type: ADME, organism-based; parameters: dose 10 mg/kg; details: in vivo
[5] = Cmax in mouse at 10 mg/kg, po; assay type: ADME, organism-based; parameters: route oral, dose 10 mg/kg; details: in vivo
[6] = Volume of distribution in mouse at 1 mg/kg, iv; assay type: ADME, organism-based; details: in vivo
[7] = Plasma clearance in mouse at 1 mg/kg, iv; assay type: ADME, organism-based
CYP3A4 = CYP3A4 (Homo sapiens, UniProt P08684); assay: Inhibition of CYP3A4 (unknown origin) at 10 uM measured after 10 mins; assay type: ADME
How it was run: (§1)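 Each CYP isoform (1A2, 2C9, 2D6, 3A4) reacted with compound at 10 µM for 10 min; value reported as percent inhibition.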

[8] = biological target: T1, Nicotinamide phosphoribosyltransferase; assay: Activation of NAMPT in human A549 cells assessed as increase in NMN level at 10 uM incubated for 4 hrs by LC-MS/MS analysis; assay type: cell-based; details: filed as activator
How it was run: (§2)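 A549 cells exposed to 10 µM compound or DMSO vehicle for 4 hr, then harvested; NMN and NAD+ quantified by LC-MS/MS and normalized to cell protein; significance vs. vehicle control by P value.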
Target sequence in this assay (P43490 whole entry, looked up): as the sequence (P43490 whole entry) above

[9] = 1-Octanol/PBS buffer distribution coefficient, log D of the compound at pH 7.4; assay type: physicochemical
How it was run: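 Partitioning measured between 1-octanol and phosphate-buffered saline at pH 7.4.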

[10] = biological target: T1, Nicotinamide phosphoribosyltransferase; assay: Activation of NAMPT in human A549 cells assessed as increase in NAD+ level at 10 uM incubated for 4 hrs by LC-MS/MS analysis; assay type: cell-based; details: filed as activator; how it was run: as §2
Target sequence in this assay (P43490 whole entry, looked up): as the sequence (P43490 whole entry) above

[11] = Metabolic stability in mouse liver microsomes assessed as parent compound remaining at 1 uM measured after 30 mins; assay type: ADME, Microsome; details: read-out: Stabilty
How it was run: (§3)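 Compound at 1 µM incubated with human or mouse microsomes for 30 min; read-out is percent parent remaining.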

[12] = Metabolic stability in human liver microsomes assessed as parent compound remaining at 1 uM measured after 30 mins; assay type: ADME, Microsome; details: read-out: Stabilty; how it was run: as §3
CYP2C9 = CYP2C9 (Homo sapiens, UniProt P11712); assay: Inhibition of CYP2C9 (unknown origin) at 10 uM measured after 10 mins; assay type: ADME; how it was run: as §1
[13] = Permeability of compound at pH 5 by PAMPA assay; assay type: ADME; details: read-out: permeability
[14] = Solubility of compound at pH 6.8; assay type: physicochemical; details: buffer
[15] = Permeability of compound at pH 7.4 by PAMPA assay; assay type: ADME; details: read-out: permeability
CYP2D6 = CYP2D6 (Homo sapiens, UniProt P10635); assay: Inhibition of CYP2D6 (unknown origin) at 10 uM measured after 10 mins; assay type: ADME; how it was run: as §1
[16] = Solubility of compound at pH 1.2; assay type: physicochemical; details: buffer
CYP1A2 = biological target: T2, CYP1A2 (Homo sapiens, UniProt P05177); assay: Inhibition of CYP1A2 (unknown origin) at 10 uM measured after 10 mins; assay type: ADME; how it was run: as §1
T2 sequence (P05177 whole entry): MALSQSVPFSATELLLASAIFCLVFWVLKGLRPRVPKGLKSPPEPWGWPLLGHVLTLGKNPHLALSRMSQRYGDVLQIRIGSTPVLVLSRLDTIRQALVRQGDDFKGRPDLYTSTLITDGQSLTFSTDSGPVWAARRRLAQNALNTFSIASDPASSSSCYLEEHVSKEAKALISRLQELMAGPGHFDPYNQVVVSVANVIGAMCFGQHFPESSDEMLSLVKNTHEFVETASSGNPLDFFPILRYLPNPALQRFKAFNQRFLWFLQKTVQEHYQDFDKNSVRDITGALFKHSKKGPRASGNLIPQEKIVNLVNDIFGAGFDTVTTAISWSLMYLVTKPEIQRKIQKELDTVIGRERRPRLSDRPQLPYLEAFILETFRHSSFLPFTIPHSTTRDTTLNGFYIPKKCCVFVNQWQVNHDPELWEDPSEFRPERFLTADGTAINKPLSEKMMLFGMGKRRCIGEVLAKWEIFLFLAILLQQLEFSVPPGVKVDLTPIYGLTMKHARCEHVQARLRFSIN

CYP2D6, sequence (P10635 whole entry): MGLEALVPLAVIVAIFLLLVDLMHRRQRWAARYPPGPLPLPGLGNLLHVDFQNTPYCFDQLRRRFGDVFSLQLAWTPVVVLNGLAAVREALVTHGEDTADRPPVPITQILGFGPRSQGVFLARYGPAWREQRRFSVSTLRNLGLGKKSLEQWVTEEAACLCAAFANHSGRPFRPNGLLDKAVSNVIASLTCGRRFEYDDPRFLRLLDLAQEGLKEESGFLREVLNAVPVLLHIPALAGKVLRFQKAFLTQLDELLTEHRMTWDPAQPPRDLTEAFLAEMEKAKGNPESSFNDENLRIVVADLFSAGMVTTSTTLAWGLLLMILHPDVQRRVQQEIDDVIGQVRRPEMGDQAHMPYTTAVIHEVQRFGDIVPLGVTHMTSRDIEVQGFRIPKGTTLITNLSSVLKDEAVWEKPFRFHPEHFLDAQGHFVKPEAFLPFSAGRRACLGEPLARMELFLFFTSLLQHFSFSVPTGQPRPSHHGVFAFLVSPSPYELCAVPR
CYP2C9, sequence (P11712 whole entry): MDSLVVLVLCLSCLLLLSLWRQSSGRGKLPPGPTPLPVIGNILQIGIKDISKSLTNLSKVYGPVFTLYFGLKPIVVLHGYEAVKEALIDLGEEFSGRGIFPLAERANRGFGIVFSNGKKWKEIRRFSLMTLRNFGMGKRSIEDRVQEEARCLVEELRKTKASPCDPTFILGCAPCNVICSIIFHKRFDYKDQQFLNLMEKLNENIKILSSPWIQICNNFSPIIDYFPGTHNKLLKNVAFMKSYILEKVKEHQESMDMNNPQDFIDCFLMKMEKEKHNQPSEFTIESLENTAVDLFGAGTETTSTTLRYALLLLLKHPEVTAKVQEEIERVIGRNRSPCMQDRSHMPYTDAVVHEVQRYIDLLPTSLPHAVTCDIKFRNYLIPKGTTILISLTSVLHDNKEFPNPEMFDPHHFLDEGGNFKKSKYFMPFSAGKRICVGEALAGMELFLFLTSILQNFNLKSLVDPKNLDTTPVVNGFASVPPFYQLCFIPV
CYP3A4, sequence (P08684 whole entry, canonical isoform): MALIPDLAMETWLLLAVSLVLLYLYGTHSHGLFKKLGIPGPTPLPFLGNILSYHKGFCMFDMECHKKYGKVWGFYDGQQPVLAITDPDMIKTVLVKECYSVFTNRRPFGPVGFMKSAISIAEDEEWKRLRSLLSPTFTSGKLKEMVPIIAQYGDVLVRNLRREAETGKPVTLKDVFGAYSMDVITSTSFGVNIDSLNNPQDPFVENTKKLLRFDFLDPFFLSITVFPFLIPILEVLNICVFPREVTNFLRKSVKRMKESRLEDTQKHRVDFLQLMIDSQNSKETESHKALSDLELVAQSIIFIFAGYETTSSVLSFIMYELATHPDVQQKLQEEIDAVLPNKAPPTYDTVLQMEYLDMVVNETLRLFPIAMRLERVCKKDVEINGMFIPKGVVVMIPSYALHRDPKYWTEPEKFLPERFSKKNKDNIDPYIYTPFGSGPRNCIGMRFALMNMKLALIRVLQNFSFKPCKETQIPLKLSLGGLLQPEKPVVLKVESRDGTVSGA

Question: For `O=C(NCc1ccncc1)Nc1ccc(S(=O)(=O)NCc2ccccc2)cc1`, which EC50 [1] is on record?
Answer: 102 nM

Question: With `CCOC(=O)c1ccc(NC(=O)NCc2cn[nH]c2)cc1` as the compound, how does the EC50 [1] read?
Answer: 1850 nM

Question: Which EC50 [1] does the source give for `CCOC(=O)c1ccc(N(C)C(=O)NCc2ccncc2)cc1` here?
Answer: > 100000 nM

Question: For `CCOC(=O)c1ccc(NC(=O)NCc2ccccc2)cc1`, which EC50 [1] is on record?
Answer: 1370 nM

Question: For `O=C(NCc1ccncc1)Nc1ccc(S(=O)(=O)c2ccccc2)cc1`, which EC50 [1] is on record?
Answer: 85 nM

Question: With `CCOC(=O)c1ccc(NC(=O)NCc2ccnnc2)cc1` as the compound, how does the EC50 [1] read?
Answer: > 100000 nM

Question: What does the source list for `O=C(NCc1cn[nH]c1)Nc1ccc(S(=O)(=O)c2ccccc2)cc1`?
Answer: half-life [2]: 150 min; EC50 [1]: 28 nM; bioavailability [3]: 45%; AUC [4]: 9340 ng·h/mL; Cmax [5]: 2230 ng/mL; Vd [6]: 1.12 L/kg; clearance [7]: 8 mL/min/kg

Question: For `CCOC(=O)c1ccc(NC(=O)NC(C)c2ccncc2)cc1` (stereo not given), which EC50 [1] is on record?
Answer: 2280 nM

Question: For `O=C(NCc1cn[nH]c1)Nc1ccc(S(=O)(=O)c2ccc(Cl)cc2)cc1`, which half-life [2] is on record?
Answer: 192 min

Question: And the inhibition at 10 min, 10 µM (CYP3A4)?
Answer: 0%

Question: And the EC50 [1]?
Answer: 23 nM

Question: What about the bioavailability [3] of the same compound?
Answer: 80%

Question: And the Activity [8]?
Answer: Active

Question: And the AUC [4]?
Answer: 54500 ng·h/mL

Question: What about the Cmax [5] of the same compound?
Answer: 9550 ng/mL

Question: What about the logD [9] of the same compound?
Answer: 3.1

Question: And the Activity [10]?
Answer: Active

Question: What about the remaining at 0.5 h, 1 µM [11] of the same compound?
Answer: 18%

Question: And the remaining at 0.5 h, 1 µM [12]?
Answer: 87%

Question: What about the Vd [6] of the same compound?
Answer: 0.61 L/kg

Question: And the inhibition at 10 min, 10 µM (CYP2C9)?
Answer: 96%

Question: What about the clearance [7] of the same compound?
Answer: 3 mL/min/kg

Question: What about the Papp [13] of the same compound?
Answer: < 0.01 ×10⁻⁶ cm/s

Question: What about the solubility [14] of the same compound?
Answer: 8.5 µg/mL (≈ 21.7 µM)

Question: What about the Papp [15] of the same compound?
Answer: 0.04 ×10⁻⁶ cm/s

Question: And the inhibition at 10 min, 10 µM (CYP2D6)?
Answer: 95%

Question: What about the solubility [16] of the same compound?
Answer: 110 µg/mL (≈ 281 µM)

Question: And the inhibition at 10 min, 10 µM (CYP1A2)?
Answer: 65%

Question: With `CN(C)S(=O)(=O)c1ccc(NC(=O)NCc2ccncc2)cc1` as the compound, how does the EC50 [1] read?
Answer: 3110 nM

Question: With `CCOC(=O)c1ccc(NC(=O)OCc2ccncc2)cc1` as the compound, how does the EC50 [1] read?
Answer: 10800 nM

Question: For `O=C(NCc1cnco1)Nc1ccc(S(=O)(=O)c2ccccc2)cc1`, which EC50 [1] is on record?
Answer: 77 nM

Question: Which EC50 [1] does the source give for `CCOC(=O)c1ccc(N/C(=N\C#N)NCc2ccncc2)cc1` here?
Answer: 41400 nM

Question: With `CCOC(=O)c1ccc(NC(=O)NCc2c[nH]nn2)cc1` as the compound, how does the EC50 [1] read?
Answer: 7750 nM

Question: Which half-life [2] does the source give for `O=C(NCc1ccncc1)Nc1ccc(S(=O)(=O)N2CCc3ccccc3C2)cc1` here?
Answer: 60 min

Question: What about the EC50 [1] of the same compound?
Answer: 142 nM

Question: What about the bioavailability [3] of the same compound?
Answer: 47%

Question: And the AUC [4]?
Answer: 4270 ng·h/mL

Question: And the Cmax [5]?
Answer: 7860 ng/mL

Question: What about the Vd [6] of the same compound?
Answer: 0.6 L/kg

Question: And the clearance [7]?
Answer: 20 mL/min/kg

Question: Which EC50 [1] does the source give for `CCOC(=O)c1ccc(NC(=O)NCc2cocn2)cc1` here?
Answer: 27600 nM

Question: Which EC50 [1] does the source give for `CCOC(=O)c1ccc(CC(=O)NCc2ccncc2)cc1` here?
Answer: > 100000 nM

Question: Which EC50 [1] does the source give for `CCOC(=O)c1ccc(NC(=S)NCc2ccncc2)cc1` here?
Answer: 9770 nM

Question: Which EC50 [1] does the source give for `CCOC(=O)c1ccc(NC(=O)CCc2ccncc2)cc1` here?
Answer: 15900 nM

Question: What does the source list for `O=C(NCc1cnco1)Nc1ccc(S(=O)(=O)c2cccc(OC(F)(F)F)c2)cc1`?
Answer: half-life [2]: 138 min; bioavailability [3]: > 100%; AUC [4]: 45200 ng·h/mL; Cmax [5]: 15300 ng/mL; Vd [6]: 0.58 L/kg; clearance [7]: 4 mL/min/kg

Question: Which EC50 [1] does the source give for `O=C(NCc1ccncc1)Nc1ccc(S(=O)(=O)N2CC3CCC(C2)O3)cc1` here?
Answer: 279 nM

Question: Which EC50 [1] does the source give for `CNS(=O)(=O)c1ccc(NC(=O)NCc2ccncc2)cc1` here?
Answer: 3230 nM

Question: With `CCOC(=O)c1ccc(NC(=O)NCc2cc[nH]n2)cc1` as the compound, how does the EC50 [1] read?
Answer: 69000 nM

Question: For `CN(Cc1ccccc1)S(=O)(=O)c1ccc(NC(=O)NCc2ccncc2)cc1`, which half-life [2] is on record?
Answer: 36 min

Question: What about the bioavailability [3] of the same compound?
Answer: > 100%

Question: And the AUC [4]?
Answer: 4510 ng·h/mL

Question: And the Cmax [5]?
Answer: 4950 ng/mL

Question: And the Vd [6]?
Answer: 1.37 L/kg

Question: And the clearance [7]?
Answer: 43 mL/min/kg

Question: With `O=C(NCc1ccncc1)Nc1ccc(S(=O)(=O)c2ccc(Cl)cc2)cc1` as the compound, how does the EC50 [1] read?
Answer: 126 nM

Question: Which EC50 [1] does the source give for `CN(C1CCCC1)S(=O)(=O)c1ccc(NC(=O)NCc2ccncc2)cc1` here?
Answer: 123 nM

Question: For `CCOC(=O)c1ccc(NC(=O)NCc2ccncn2)cc1`, which EC50 [1] is on record?
Answer: 13600 nM

Question: Which EC50 [1] does the source give for `O=C(NCc1ccncc1)Nc1ccc(S(=O)(=O)Nc2ccccc2)cc1` here?
Answer: 410 nM

Question: Which EC50 [1] does the source give for `CCOC(=O)c1ccc(NC(=O)N(C)Cc2ccncc2)cc1` here?
Answer: > 100000 nM
